L major viab = Leishmania major promastigote growth inhibition, primary screen. Leishmania major promastigotes, resazurin fluorescence viability. inhibition, % at 10 µM. 200,000 compounds, 9% hits. AID 1063, 2008; in the data active means inhibition above about 50%;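 further: promastigotes grown with compound for 44 hours at 28 °C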
Lipid droplet = inhibitors of hepatocyte lipid droplet formation, primary screen, imaging, high-throughput imaging, BODIPY stain; AML12 mouse hepatocytes, oleate lipid droplets; 240,000 compounds, 0.4% hits; inhibition, % at 6.5 µM; AID 1656, 2009;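 active means lipid droplet intensity inhibited by at least 50%, with more than 500 cells counted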
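Technique: fluorescence imaging, 20x objective, two fields per well / Assay system: AML12 hepatocytes (mouse) / Measure: % inhibition of lipid droplet signal / Doses: 6.5 µM single-point dosing / Incubation: overnight exposure / Reagent: 100 µM oleic acid challenge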
MPTP inh = mitochondrial permeability transition pore inhibitors, primary screen, biochemical, isolated mouse mitochondria, absorbance | Ca2+ swelling absorbance, 30 min | inhibition, % at 10 µM | 360,000 compounds, 1.4% hits;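 active means inhibition of 50% or more, scaled per plate between neutral and stimulator controls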;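 further: 0% = DMSO wells given calcium and 100% = 1 mM EGTA wells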
T cruzi inh = inhibitors of intracellular T. cruzi growth, primary screen, luminescence, NIH3T3 host cells | T. cruzi beta-gal in NIH3T3, 90 h | inhibition, % (concentration not given with the values) | 300,000 compounds, 1.4% hits | AID 1885, 2009;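 active means mean inhibition across valid replicates above about 55%, limit read from the data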;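 further: signal also drops with host cell toxicity which is not excluded here; 0% = plate median of DMSO wells and 100% = zero luminescence signal; higher percent means less beta-gal luminescence so fewer parasites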
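compound dosing = single 50 nL compound addition per well in DMSO | material = NIH/3T3 host cells with β-galactosidase reporter T. cruzi | input = 5,000 host fibroblasts per well | timing = ≥90 h infection period, 3 h prior cell attachment | read-out basis = percent inhibition of parasite-derived β-gal signal | detection = GalScreen β-gal luminescence, detergent lysis, 60 min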
Redox H2O2 prof = compounds producing H2O2 with reducing agent – biochemical, NIH compound library profiling, artefact control for MLSCN library redox annotation, primary screen. AID 878, 2007. 200,000 compounds, 0.03% hits. activation, % at 10 µM. DTT-dependent redox cycling H2O2, phenol red/HRP absorbance; 100% = 100 µM peroxide control, 0% = buffer;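 active means activation of at least 50% relative to the plate's high and low controls in the primary single-dose screen; inactive means activation below 50%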;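 further: compound incubated with DTT at 0.8 mM final as the reducing agent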
* marks the source's active call; other numbers are inactive results; · = no result given. The full list was thinned out, with hits kept by preference.

SMILES	L major viab	Lipid droplet	MPTP inh	T cruzi inh	Redox H2O2 prof
CCCCN(C(=O)c1cccc(S(=O)(=O)N2CCN(C)CC2)c1)c1c(N)n(CCC)c(=O)[nH]c1=O	·	·	1	-4	·
CCC(C)OC(=O)C[N+](C)(C)CCOC1CC2CCC1(C)C2(C)C (stereo unspecified)	96*	-14	-1	64*	-1
Cc1ccc(OCc2nnc(SCC(=O)c3ccccc3)n2-c2ccccc2)cc1	100*	-4	3	17	1
COc1ccc(Cl)cc1C(=O)Nc1cccnc1Cl	·	·	4	-7	·
COc1ccc(S(=O)(=O)N2Cc3ccccc3CC2C(=O)Nc2nccs2)cc1OC (stereo unspecified)	8	-54	0	8	4
COc1cccc(NC(=S)N(CCN(C)C)C(C)c2ccco2)c1 (stereo unspecified)	44	12	-1	-6	3
Cc1ccc2nc(-c3ccccc3)c(CN3CCOCC3)n2c1	48	-6	1	8	0
COc1ccc(/C=N/n2cc(-c3ccccc3)nc2N)cc1	3	-2	-1	30	-1
CCOc1ccc(C(=O)OCC(=O)NCc2ccccc2)cc1OCC	·	·	-1	·	·
CCCC(=O)NC(c1ccccc1Cl)c1c(O)ccc2ccccc12 (stereo unspecified)	100*	-9	9	20	-1
COc1ccc(-c2csc(N(Cc3ccco3)C(=O)c3cccs3)n2)cc1	·	-9	4	15	·
Cc1ccc(-c2csc(NC(=O)CCNC(=O)c3ccccc3Cl)n2)cc1	84*	9	10	-12	0
Fc1ccc(-c2csc(NC(=S)Nc3ccccc3)n2)cc1	·	6	4	29	·
COC(=O)c1ccccc1NC(=S)N(Cc1ccc2c(c1)OCO2)Cc1cc2ccc(OC)cc2[nH]c1=O	58*	-2	8	37	0
CCC1=Nc2cc(C(=O)NCCN3CCOCC3)ccc2Sc2ccc(C)cc21	·	-2	0	14	·
COc1ccc(C(=O)NCC(c2cccnc2)N2CCN(c3ccccc3OC)CC2)cc1OC (stereo unspecified)	74*	-62	0	41	-1
O=C(CCC1CCCN(C2C3CC4CC(C3)CC2C4)C1)NCc1ccc(F)c(F)c1 (stereo unspecified)	56*	-21	-1	12	1
O=C([C@H]1O[C@@H](n2ccc(=O)[nH]c2=O)[C@H](O)[C@@H]1O)N1CCN(c2ccc(Cl)cn2)CC1	·	·	0	·	·
O=C(Nc1ccccc1)C1=C[C@@H](c2ccc(C(F)(F)F)cc2)C[C@@H](OCc2ccc(CO)cc2)O1	65*	-1	-1	43	0
CCN1CCN(CC2CC3C=CC2C3)CC1 (stereo unspecified)	12	-1	1	12	0
O=C(Cn1c(=O)oc2cc(S(=O)(=O)N3CCCC3)ccc21)N1CCc2ccccc2C1	100*	·	0	3	-2
Cc1sc(NC(=O)c2ccco2)c(C(c2cccnc2)N2CCCC2)c1C (stereo unspecified)	99*	·	-1	50	-4
Cc1ccc(N/N=C2\CS(=O)(=O)N(C)c3ccsc32)cc1	1	1	0	64*	-1
COc1cccc(CNC(=O)[C@@H]2CCCN2C(=O)[C@@H]2CCCN2)c1	·	·	0	·	·
COc1ccc(-c2nc(CN3CCN(c4cc(C)nc(C)c4)CC3)c(C)o2)c2ccccc12	100*	-24	-2	36	0
SMILES	L major viab	Lipid droplet	MPTP inh	T cruzi inh	Redox H2O2 prof
CCN1CCN(S(=O)(=O)c2ccc(OC)c(Br)c2)CC1	84*	11	1	-22	2
O=C(NC1CC1)C1CCN(C2CCN(C(=O)CC3=CCCCC3)CC2)CC1	75*	2	-2	8	-1
COc1ccc2nc(N3CCCC(C(=O)NCCCN4CCN(C)CC4)C3)sc2c1 (stereo unspecified)	64*	·	0	18	0
COc1cc(Nc2ccc(S(N)(=O)=O)cc2)c([N+](=O)[O-])nc1[N+](=O)[O-]	·	-5	0	7	·
Cc1ccc(N=c2c([N+](=O)[O-])nn(-c3ccccc3)n2O)c(C)c1	56*	4	2	53	3
CCO[C@@H]1OC(C(=O)N2CCN(Cc3ccc4c(c3)OCO4)CC2)=C[C@H](C2CCCCC2)[C@H]1CCCO	67*	3	0	72*	1
C/C(=N\NC(=O)c1cccc(C)c1)c1cccc(NC(=O)c2ccco2)c1	83*	·	2	-10	-4
O=C(COc1ccc([N+](=O)[O-])cc1)NNC(=O)c1cccs1	-6	13	0	-13	0
CCOC(=O)C1(C)CCCN(C(=O)c2cc(F)ccc2C)C1 (stereo unspecified)	·	·	0	·	·
COc1ccc(N2CCN(C(=O)CSc3ccccc3)CC2)cc1	-2	-10	0	9	0
CCC(CC)C(=O)Oc1c(C(=O)N(C)C)cccc1-c1ccccc1	·	·	1	·	·
CCOC(=O)c1c(-c2ccc(C)o2)csc1NC(=S)NC(=O)c1ccccc1Br	18	-21	0	37	0
CC(C)(C)Cc1c(-c2ccc(Cl)cc2)nc2ccc(Cl)cn12	·	·	-2	·	·
Cc1ccc(C(=O)N(C)c2ccc(OCC(=O)N3c4ccc(C)cc4C4CN(C)CCC43)cc2)cc1 (stereo unspecified)	13	28	-2	68*	0
O=C(NCCCN1CCCC1=O)Nc1ccc([N+](=O)[O-])cc1	·	-5	25	-4	·
COc1ccccc1Nc1nc(N)nc(CSC(=S)N2CCN(c3ccccc3)CC2)n1	32	-2	2	63*	1
NC(=S)N/N=C/c1ccc(C(F)(F)F)cc1	70*	9	-1	54	0
OCCN=c1cc(-c2ccccc2)oc2ccc(Cl)cc12	84*	·	1	21	2
Cc1cc(Cl)ccc1-c1nc(NCc2ccccc2)nc2ccsc12	·	·	0	·	·
C/C(Cn1cnc([N+](=O)[O-])n1)=N\NC(=O)c1ccccc1	-4	0	1	40	1
CCOc1ccc(C(=O)N/N=C(/C)C2C(=O)c3ccccc3C2=O)cc1	-13	2	40	-1	0
Clc1ccc(Cn2nnc(-c3ccc(CN4CCOCC4)cc3)n2)cc1	96*	-5	1	7	-1
Cc1ccc(S(=O)(=O)N2CN(Cc3ccco3)c3nc4ccccc4nc32)cc1C	10	·	4	13	-5
N#CC1=C(N)NC(SCc2ccccc2)=C(C#N)C12CCCC2	26	5	-2	-20	0
Cc1ccc(OCC(=O)N2N=C(c3ccc(Cl)cc3)CC2c2ccco2)c([N+](=O)[O-])n1 (stereo unspecified)	30	-8	-1	26	-3
Cc1nccn1CC(=O)N/N=C/c1cccc(O)c1	61*	12	0	-8	0
CC(OC(=O)/C=C/c1ccccc1)C(=O)N1CCc2ccccc21 (stereo unspecified)	·	·	-1	10	·
OCC1(Cc2ccccc2)CCCN(Cc2ccc3c(c2)OCCO3)C1 (stereo unspecified)	22	-1	1	1	-3
CN(C)CCCNC(=S)N1CCn2c(nc3ccccc32)C1	51*	23	4	-9	0

Source: PubChem BioAssay
